# Rpn11 block: Rpn11 (human) deubiquitinase inhibition; human 26S proteasome, Ub4-pepOG fluorescence polarization; 20S core pre-blocked with epoxomicin; inhibition, % at 20 µM; 0.59% of 360,000 active; AID 588493;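 active = inhibition at 20 µM, scaled to each plate's controls, above about 33%, limit read from the data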
# PLC-beta3 inh: inhibitors of human phospholipase C beta3. Q01970. 0.18% of 370,000 active. inhibition, % at 12.2 µM. Purified PLC-beta3, fluorogenic substrate, fluorescence; in the data active = inhibition above about 11%;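 note: 0% = median of compound wells on plate and 100% = full blocker control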
# Target sequence (Q01970 whole entry, looked up): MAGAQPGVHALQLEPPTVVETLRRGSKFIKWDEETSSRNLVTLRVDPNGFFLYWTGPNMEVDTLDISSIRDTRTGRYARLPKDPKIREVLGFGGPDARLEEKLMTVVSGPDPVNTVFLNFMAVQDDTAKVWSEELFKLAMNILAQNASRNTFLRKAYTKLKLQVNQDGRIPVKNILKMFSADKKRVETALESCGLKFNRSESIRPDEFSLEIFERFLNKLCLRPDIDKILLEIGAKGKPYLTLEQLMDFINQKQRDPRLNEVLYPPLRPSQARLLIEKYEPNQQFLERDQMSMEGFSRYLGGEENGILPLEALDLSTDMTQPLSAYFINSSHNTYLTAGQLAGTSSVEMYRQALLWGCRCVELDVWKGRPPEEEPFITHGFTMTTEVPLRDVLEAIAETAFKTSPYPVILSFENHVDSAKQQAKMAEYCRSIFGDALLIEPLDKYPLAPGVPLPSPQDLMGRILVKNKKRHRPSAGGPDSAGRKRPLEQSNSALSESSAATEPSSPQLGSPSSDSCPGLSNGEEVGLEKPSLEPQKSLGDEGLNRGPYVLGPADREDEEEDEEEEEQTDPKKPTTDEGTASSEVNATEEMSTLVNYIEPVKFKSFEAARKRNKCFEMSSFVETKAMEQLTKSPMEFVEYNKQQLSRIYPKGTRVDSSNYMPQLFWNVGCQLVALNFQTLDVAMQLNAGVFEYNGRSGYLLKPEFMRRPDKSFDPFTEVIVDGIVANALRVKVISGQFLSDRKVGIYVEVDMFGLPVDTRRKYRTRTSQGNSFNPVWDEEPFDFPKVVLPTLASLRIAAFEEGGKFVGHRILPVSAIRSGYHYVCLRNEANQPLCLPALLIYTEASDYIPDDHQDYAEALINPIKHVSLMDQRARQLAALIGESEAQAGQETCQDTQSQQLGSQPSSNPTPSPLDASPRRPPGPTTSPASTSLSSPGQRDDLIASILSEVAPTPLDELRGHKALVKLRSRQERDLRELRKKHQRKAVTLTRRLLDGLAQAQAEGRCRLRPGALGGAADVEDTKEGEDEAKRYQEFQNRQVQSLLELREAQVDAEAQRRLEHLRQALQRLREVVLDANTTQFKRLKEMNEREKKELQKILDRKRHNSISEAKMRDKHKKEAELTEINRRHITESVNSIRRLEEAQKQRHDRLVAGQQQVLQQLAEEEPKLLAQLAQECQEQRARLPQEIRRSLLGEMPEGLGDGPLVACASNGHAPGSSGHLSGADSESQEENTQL
# PLC-gamma1 inh: PLC-gamma1 (human) inhibition, primary screen; P19174; purified PLC-gamma1, fluorogenic substrate, fluorescence; inhibition, % at 12.2 µM; 0.84% of 370,000 active; AID 720700
# UCH37 inh: inhibitors of human deubiquitinating enzyme UCH37; AID 588478; 0.33% of 330,000 active; inhibition, % (no concentration beside the values); purified proteasome/UCH37, Ub-AMC cleavage fluorescence;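 active = mean inhibition over replicate wells above about 20%, limit read from the data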;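 note: 0% = compound-free wells with enzyme and 100% = wells lacking proteasome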
#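 Material: human UCH37 enzyme supplied as purified proteasome complex / Amount: 0.15 nM proteasome as dispensed / Buffer or medium: pH 7.4 Tris-HCl (50 mM) with ovalbumin, ATP-MgCl2, DTT / Times: preincubation 30 min, reaction 25 min, room temperature / Technique: AMC fluorescence from Ub-AMC cleavage, excitation 355 nm, emission 460 nm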
# PLCg1 ctr: inhibits human PLC-gamma1 in PLC-beta3 counter-screen; shares compounds with PLC-gamma1 inh; purified PLC-gamma1, fluorogenic substrate, fluorescence; inhibition, % at 12.3 µM; 3.1% of 3,300 active; AID 743258
# PLCb3 confirm: human PLC-beta3 inhibition, confirmation | shares compounds with PLC-gamma1 inh | purified PLC-beta3, fluorogenic substrate fluorescence | inhibition, % at 12.3 µM | 1% of 3,300 active | AID 743261; in the data active = inhibition above about 11%
# * hit, by the source's call; i = inactive; nt = not tested or not shown; ! = not confirmed by another sample. Sampled rows, rich in hits. Any-hit rate of the full collection: about 1.7%. Cut-off read from the data, not from the text of the source, unless noted: active = inhibition above about 9.5%; inactive = the rest.
SMILES,Rpn11 block,PLC-beta3 inh,PLC-gamma1 inh,UCH37 inh,PLCg1 ctr,PLCb3 confirm
COc1ccc(CCNC(=O)C2CC(=O)N(C3CCCCC3)C2)cc1OC (stereo not drawn),3.2,-2.0,11.2*,4.5,-0.6,0.3
COc1ccc(S(=O)(=O)N2c3ccc(F)cc3CCC2C)cc1 (stereo not drawn),11.0,-2.9,0.9,2.1,nt,nt
COc1ccc(C(CCNCc2ccc(OC(C)C)cc2)c2ccccc2OC)cc1 (stereo not drawn),-1.0,4.5,5.8,0.7,nt,nt
CC(C)c1ccc(C=NNC(=O)C2CCCC2)cc1,nt,nt,nt,3.5,nt,nt
CC(=O)Nc1ccc(NC(=O)COC(=O)c2ccc(C)s2)cc1,2.3,-1.9,10.9*,-1.1,-3.5,2.2
CCOC(=O)C(C#N)=NNc1cc(Cl)ccc1OC,nt,nt,nt,-1.8,nt,nt
CCc1ccc(NC(=O)CCNC(=O)Cn2cnc3ccccc3c2=O)cc1,15.3,-4.3,3.1,1.5,nt,nt
CC(=NNC(=O)C1COc2ccccc2O1)c1ccc(N2CCOCC2)cc1 (stereo not drawn),nt,nt,nt,-0.6,nt,nt
Cc1cc(C)c2cc(C#N)c(N3CCCN(S(=O)(=O)c4ccccc4)CC3)nc2c1,nt,nt,nt,-7.7,nt,nt
COc1ccc(-c2cc(C(=O)NN=Cc3cc(OC)c(OC)cc3OC)c3ccccc3n2)cc1,nt,nt,nt,-122.3,nt,nt
O=C(/C=C/c1cccc([N+](=O)[O-])c1)N1CC[C@@]2(O)CCCC[C@H]2C1,0.7,1.9,10.5*,-0.1,0.5,-2.3
CCC/C(O)=C1\C(=O)CCCC1=NCCc1ccc(OCC)c(OCC)c1,-5.3,-5.2,1.3,4.3,nt,nt
CCC(=NNC(N)=O)c1ccc(OC(F)F)cc1,nt,nt,nt,3.4,nt,nt
C=CCN1C(=O)/C(=C/c2ccccc2)SC1=Nc1nccs1,nt,nt,nt,-8.2,nt,nt
Cc1ccc(C2(C)NC(=O)N(CC(=O)Nc3cc(S(=O)(=O)N4CCOCC4)ccc3C)C2=O)cc1 (stereo not drawn),-1.4,8.9,10.2*,1.9,-2.8,2.0
COc1ccc(-n2nc(C(=O)Nc3ccc4c(c3)OCO4)c3c4ccccc4n(C)c3c2=O)cc1,1.0,5.8,11.9*,-6.3,-51.2,-9.4
CCOc1nc(CC(C)C)c2c(c1C#N)CC(C)(C)OC2,2.9,-3.7,-0.7,4.4,nt,nt
CC1(C)C2CC=C(C=Nn3cnnc3)C1C2 (stereo not drawn),nt,nt,nt,-0.8,nt,nt
CC(CCN1CCC(C(O)(c2ccccc2)c2ccccc2)CC1)Oc1cc(F)cc(C#N)c1 (stereo not drawn),nt,3.6,11.5*,nt,8.3,3.3
COC(C(=O)NN=C(C)CC(=O)Nc1ccc(Cl)cc1C)c1ccccc1 (stereo not drawn),nt,nt,nt,0.8,nt,nt
O=C(CSc1nc2[nH]ncc2c(=O)[nH]1)Nc1ccc(Cl)c(Cl)c1,-1.9,-2.3,2.0,4.8,nt,nt
CCOC(=O)N1CCN(C(=O)CN(c2ccc(OC)cc2)S(C)(=O)=O)CC1,-4.8,11.2*,6.2,-1.7,0.0,0.1
C=C1CC2(CC(c3ccccc3)OC(c3ccccc3)C2)OC1=O (stereo not drawn),-0.3,9.8,12.7*,nt,-2.3,-1.7
COc1ccc(CNC(=O)CC(C)=NNC(=O)c2ccccc2OC)cc1,nt,nt,nt,-0.3,nt,nt
Nc1cc(S(=O)(=O)O)cc([N+](=O)[O-])c1O,1.5,-0.8,33.0*,4.8,64.3*,9.9
SMILES,Rpn11 block,PLC-beta3 inh,PLC-gamma1 inh,UCH37 inh,PLCg1 ctr,PLCb3 confirm
O=C(NCc1ccc(F)cc1)C1CCCN1S(=O)(=O)c1ccc(F)cc1 (stereo not drawn),-3.9,0.6,-2.8,nt,nt,nt
COc1ccccc1NC(=O)c1c([N+](=O)[O-])c(C(C)(C)C)nn1C,-3.3,7.4,11.9*,2.3,2.0,3.1
CCOc1ccc(N2C(=O)CSC2=S)cc1,-4.8,-10.1,-12.4,2.5,nt,nt
COc1cc(NC(=O)c2sc3ncn(CC(=O)N4CCCCC4C)c(=O)c3c2C)cc(OC)c1OC (stereo not drawn),0.0,2.9,1.9,nt,nt,nt
COC(=O)C(=NNc1ccccc1Cl)Sc1nnc(C(O)c2ccccc2)n1-c1ccccc1 (stereo not drawn),nt,nt,nt,2.4,nt,nt
CC1CN(C(=NS(=O)(=O)c2ccccc2)c2ccccc2)CC(C)O1 (stereo not drawn),nt,nt,nt,-0.8,nt,nt
COc1ccc(/C=N/NC(=O)c2ccc3c(c2)OCCO3)cc1[N+](=O)[O-],2.7,-2.7,10.6*,nt,-10.1,-2.7
CCOc1ccc2c(c1)/C(=C(\C(Cl)=C(Cl)Cl)[N+](=O)[O-])N2,-4.9,i,i,-10.8,nt,nt
CC(/C=C/C(=O)c1ccc(C)cc1)=C\c1ccccc1,3.5,8.0,10.4*,1.2,-2.4,-2.5
CCC(=O)NC(Nc1nc(C)cs1)(C(=O)OC)C(F)(F)F (stereo not drawn),-11.1,10.7*,7.8,2.3,-2.8,1.0
COc1cc(C=NN2CCN(C3c4ccccc4-c4ccccc43)CC2)ccc1O,nt,nt,nt,5.3,nt,nt
COc1ccc(C(=O)NCC(C)(C)N2CCOCC2)cc1S(=O)(=O)NCc1ccc(Cl)cc1,9.1,-10.2,11.7*,nt,-4.3,0.5
Cc1ccc(OC(C)C(=O)Nc2ncc(Cl)cc2Cl)c([N+](=O)[O-])n1 (stereo not drawn),1.3,-16.2,-11.9,-25.9,nt,nt
O=C(O)COc1ccccc1C=NNc1ccc(S(=O)(=O)Nc2ccc(Cl)cc2)cc1[N+](=O)[O-],nt,nt,nt,16.9,nt,nt
Cc1[nH]n(-c2ccccc2)c(=O)c1C(c1ccc(C(=O)O)cc1)c1c(C)[nH]n(-c2ccccc2)c1=O,-1.6,7.8,25.8*,8.1,-10.6,-5.5
CCC(C)[C@H]1CNCCN1CCc1cccc2ccccc12 (stereo partly drawn),10.7,7.7,10.7*,2.6,-4.7,-0.1
CC(NCc1ccc(OCc2ccc(Cl)cc2)cc1)C(O)c1ccccc1 (stereo not drawn),-14.7,-3.6,19.3*,3.7,2.4,-2.5
Cc1ccc(S(=O)(=O)NC2=C(N3CCN(c4ccccc4F)CC3)C(=O)c3ccccc3C2=O)cc1,-4.8,0.8,14.6*!,-0.7,9.8*,8.3
CCC(C)[C@H]1CNCCN1CCc1cc(C(F)(F)F)cc(C(F)(F)F)c1 (stereo partly drawn),-7.8,7.2,10.8*,-0.7,-11.4,-4.2
Cc1cccc(S(=O)(=O)N2CCCc3ccccc32)c1,0.8,-6.5,9.6*,1.8,-1.9,3.8
O=c1c2ccccc2sn1-c1ccc(Cl)cc1Cl,4.8,15.9*,-0.1,nt,-6.3,1.6
O=S(=O)(NC1c2cccc3cccc(c23)C1Sc1ncccn1)c1ccc(Cl)cc1 (stereo not drawn),0.8,-1.9,2.2,5.6,nt,nt
O=C(O)C1CCCCN1C(=O)c1ccc(S(=O)(=O)N2CCCCCC2)cc1 (stereo not drawn),-4.5,-3.0,1.0,3.9,nt,nt
CCOC(=O)N1C(=O)C2(CCCCC2)N(c2ccccc2Cl)C1=S,-1.0,2.2,11.2*,3.1,-2.0,0.6
O=C(NCCc1ccccc1)c1c[nH]c2ccccc2c1=O,-0.9,11.2*,9.2,nt,-2.7,-1.8
SMILES,Rpn11 block,PLC-beta3 inh,PLC-gamma1 inh,UCH37 inh,PLCg1 ctr,PLCb3 confirm
COc1ccc(C(c2nnnn2Cc2ccccc2)N2CCN(c3ccccc3)CC2)cc1 (stereo not drawn),-1.4,0.4,-0.8,4.6,nt,nt
Cc1ccc(C(=O)COC(=O)c2c(C)cc(=O)oc2C)cc1[N+](=O)[O-],-0.5,11.9*,6.6,1.3,-5.2,-2.3
CC(=NNc1ccc(S(N)(=O)=O)cc1[N+](=O)[O-])c1ccc2c(c1)OCO2,nt,nt,nt,4.5,nt,nt
C[N+]1([O-])[C@@H]2Cc3cc4c(cc3[C@@H]1Cc1cc3c(cc12)OCO3)OCO4 (stereo partly drawn),-1.3,11.7*,1.0,0.4,-1.9,-4.1
O=C(CNc1ccc(F)cc1)NN=Cc1c(O)ccc2ccccc12,nt,nt,nt,-0.9,nt,nt
Cn1cnnc1SC/C(O)=C(\C#N)c1nc2ccccc2[nH]1,5.8,-4.0,-4.3,7.0,nt,nt
